According to ChEMBL document CHEMBL2413044, “Synthesis and biological evaluation of potential threonine synthase inhibitors: Rhizocticin A and Plumbemycin A” (Bioorg Med Chem, 2013):
Activity calls are given as the source filed them.

What was measured:
Type in all cases: functional, organism-based
Candida albicans [1] = experiment: Antifungal activity against Candida albicans at 3.5 to 1050 ug/L after 24 hrs by malt extract medium disc diffusion method
Outline: (§1)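 Disk diffusion on yeast-seeded agar plates (20 g/L agar added), either malt extract medium or YNB without amino acids. Sterile 6 mm paper disks held varying amounts of compound, matching the liquid-assay concentrations. The growth-inhibition zone diameter was measured after 24 h at 28 °C.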

Candida albicans [2] = experiment: Antifungal activity against Candida albicans at 3.5 to 1050 ug/L after 24 hrs by microdilution method
Outline: (§2)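 Yeast microdilution in 24-well plates. Wells were seeded at OD600 0.1 and grown aerobically with the compound (range as in the assay line) for 24 h at 28 °C with agitation. Growth was read as OD600. Runs were in triplicate in YPD, malt extract (20 g/L), RPMI 1640, and YNB without amino acids.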

Saccharomyces cerevisiae [3] = experiment: Antifungal activity against Saccharomyces cerevisiae at 3.5 to 1050 ug/L after 24 hrs by microdilution method; outline: as §2
Nakaseomyces glabratus [4] = experiment: Antifungal activity against Candida glabrata at 3.5 to 1050 ug/L after 24 hrs by malt extract medium disc diffusion method; outline: as §1
Candida albicans [5] = experiment: Antifungal activity against Candida albicans at 3.5 to 1050 ug/L after 24 hrs by YNB medium disc diffusion method in absence of amino acids; outline: as §1
Saccharomyces cerevisiae [6] = experiment: Antifungal activity against Saccharomyces cerevisiae at 3.5 to 1050 ug/L after 24 hrs by YNB medium disc diffusion method in absence of amino acids; outline: as §1
Nakaseomyces glabratus [7] = experiment: Antifungal activity against Candida glabrata at 3.5 to 1050 ug/L after 24 hrs by microdilution method; outline: as §2
Saccharomyces cerevisiae [8] = experiment: Antifungal activity against Saccharomyces cerevisiae at 3.5 to 1050 ug/L after 24 hrs by malt extract medium disc diffusion method; outline: as §1
Nakaseomyces glabratus [9] = experiment: Antifungal activity against Candida glabrata at 3.5 to 1050 ug/L after 24 hrs by YNB medium disc diffusion method in absence of amino acids; outline: as §1
Pseudomonas aeruginosa [10] = experiment: Antibacterial activity against Pseudomonas aeruginosa 2 to 10 ug/L after 24 hrs by microdilution method
Listeria innocua [11] = experiment: Antibacterial activity against Listeria innocua 2 to 10 ug/L after 24 hrs by Stephenson-Wetham medium disc diffusion method in absence of amino acids
Outline: (§3)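 Agar diffusion. Sterile 6 mm paper disks carrying different amounts of compound were placed on Stephenson–Wetham agar (20 g/L agar) pre-seeded with the indicator bacterium. Amounts matched those of the liquid test. After 24 h at 37 °C, the diameter of the growth-inhibition zone was measured.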

Bacillus subtilis [12] = experiment: Antibacterial activity against Bacillus subtilis 2 to 10 ug/L after 24 hrs by Stephenson-Wetham medium disc diffusion method in absence of amino acids; outline: as §3
Escherichia coli [13] = experiment: Antibacterial activity against Escherichia coli 2 to 10 ug/L after 24 hrs by Stephenson-Wetham medium disc diffusion method in absence of amino acids; outline: as §3
Pseudomonas aeruginosa [14] = experiment: Antibacterial activity against Pseudomonas aeruginosa 2 to 10 ug/L after 24 hrs by Stephenson-Wetham medium disc diffusion method in absence of amino acids; outline: as §3
Listeria innocua [15] = experiment: Antibacterial activity against Listeria innocua 2 to 10 ug/L after 24 hrs by microdilution method
Listeria innocua [16] = experiment: Antibacterial activity against Listeria innocua 2 to 10 ug/L after 24 hrs by Stephenson-Wetham medium disc diffusion method; outline: as §3
Pseudomonas aeruginosa [17] = experiment: Antibacterial activity against Pseudomonas aeruginosa 2 to 10 ug/L after 24 hrs by Stephenson-Wetham medium disc diffusion method; outline: as §3
Escherichia coli [18] = experiment: Antibacterial activity against Escherichia coli 2 to 10 ug/L after 24 hrs by microdilution method
Escherichia coli [19] = experiment: Antibacterial activity against Escherichia coli 2 to 10 ug/L after 24 hrs by Stephenson-Wetham medium disc diffusion method; outline: as §3
Bacillus subtilis [20] = experiment: Antibacterial activity against Bacillus subtilis 2 to 10 ug/L after 24 hrs by Stephenson-Wetham medium disc diffusion method; outline: as §3
Bacillus subtilis [21] = experiment: Antibacterial activity against Bacillus subtilis 2 to 10 ug/L after 24 hrs by microdilution method

Measured: Activity

N=C(N)NCCC[C@H](N)C(=O)N[C@@H](/C=C\CP(=O)(O)O)C(=O)O
inactive: Candida albicans [1] | Candida albicans [2] | Saccharomyces cerevisiae [3] | Nakaseomyces glabratus [4] | Candida albicans [5] | Saccharomyces cerevisiae [6] | Nakaseomyces glabratus [7] | Saccharomyces cerevisiae [8] | Nakaseomyces glabratus [9]

C[C@H](N)C(=O)N[C@@H](CC(=O)O)C(=O)N[C@@H](/C=C\CP(=O)(O)O)C(=O)O
not listed: Candida albicans [1] | Candida albicans [2] | Saccharomyces cerevisiae [3] | Nakaseomyces glabratus [4] | Candida albicans [5] | Saccharomyces cerevisiae [6] | Nakaseomyces glabratus [7] | Saccharomyces cerevisiae [8] | Nakaseomyces glabratus [9]
inactive: all other assays above
